Published values of several laboratories.
Protocols differ between the studies behind these lines.

| SMILES | assay | system | conditions | quantity | value |
| --- | --- | --- | --- | --- | --- |
| COc1ccc2c(c1)CN(C(=O)CCN1CCC(Cc3ccccc3)CC1)CC[S@@+]2[O-] | – | male human, plasma | intravenous, 0.15 mg/kg, healthy volunteers | clearance | 223 mL/min |
| c1cc(-c2ccc3ncnc(Nc4ncco4)c3c2)cc(N2CC3CCC(C2)O3)c1 | shake flask | aqueous buffer | pH 7.4 | logD | > 3.6 |
| CC1(C)NC(=O)N(c2ccc(F)c(OC(F)(F)F)c2)C1=O | HPLC | – | pH 7.4 | chromatographic logD | 2.9 |
| FC(F)(F)c1cc(Nc2ncnc3ccc(-c4cccc(N5CCOCC5)c4)cc23)ccc1Cl | shake flask | aqueous buffer | pH 7.4 | logD | > 4.1 |
| COCC(=O)N1CCC[C@H](C(=O)NCc2nc(-c3ccccc3)cs2)C1 | metabolic stability | male Sprague-Dawley rat, liver microsomes | 0.5 µM | microsomal CLint | 19 µL/min/mg |
| CN1CCC(Oc2ccc3c(=O)c4c(F)cc(Cl)cc4[nH]c3c2)CC1 | metabolic stability | human, liver microsomes | 1 µM, pH 7.4 | microsomal CLint | 24.9 µL/min/mg |
| CC1(C)NC(=O)N(c2cccc(C(F)(F)F)n2)C1=O | HPLC | – | pH 7.4 | chromatographic logD | 1.6 |
| CCONC(=O)N1CCC[C@H](C(=O)NCc2nc(-c3ccc(C#N)cc3)cs2)C1 | metabolic stability | human, liver microsomes | 0.5 µM | microsomal CLint | 9 µL/min/mg |
| O=c1c2c([nH]c3ccc(F)c(Oc4ccc(OC(F)(F)F)cc4)c13)CCCC2 | metabolic stability | human, liver microsomes | 1 µM, pH 7.4 | microsomal CLint | 92.7 µL/min/mg |
| CCONC(=O)N1CCC[C@H](C(=O)N[C@@H](C)c2nc(-c3ccc(C#N)cc3)cs2)C1 | metabolic stability | male Sprague-Dawley rat, liver microsomes | 0.5 µM | microsomal CLint | 36 µL/min/mg |
| CC1(C)NC(=O)N(c2ccc(F)c(Br)c2)C1=O | HPLC | – | pH 7.4 | chromatographic logD | 2.4 |
| Cc1cc(S(=O)(=O)N[C@H]2CC[C@H](CN3CCN(c4ccc(C5CCC(=O)NC5=O)c(Cl)c4)CC3)CC2)ccc1Nc1ncc(C(F)(F)F)c(N2CCC[C@](C)(O)C2)n1 (stereo partly shown) | metabolic stability | human, liver microsomes | 1 µM | scaled CLint | 20 mL/min/kg |
| NCCOCC(=O)N1CCC[C@H](C(=O)NCc2nc(-c3ccc(C(F)(F)F)cc3)cs2)C1 | metabolic stability | male Sprague-Dawley rat, hepatocytes | 0.5 µM | scaled CLint | < 4.2 mL/min/kg |
| Cc1cc(S(=O)(=O)NC2CC(N3CCN(CC4CCN(c5ccc6c(c5F)n(C)c(=O)n6C5CCC(=O)NC5=O)CC4)CC3)C2)ccc1Nc1ncc(C(F)(F)F)c(N2CCCC(C)(O)C2)n1 (stereo not shown) | metabolic stability | human, liver microsomes | 1 µM | scaled CLint | 22 mL/min/kg |
| O=C(NCc1nc(-c2ccc(C(F)(F)F)cc2)cs1)[C@H]1CCCN(C(=O)COCCN2CCCC2)C1 | metabolic stability | human, liver microsomes | 0.5 µM | microsomal CLint | 14 µL/min/mg |
| Cc1cc(S(=O)(=O)N[C@H]2CC[C@H](CN3CCN(c4cccc(NC5CCC(=O)NC5=O)c4)CC3)CC2)ccc1Nc1ncc(C(F)(F)F)c(N2CCC[C@](C)(O)C2)n1 (stereo partly shown) | metabolic stability | rat, liver microsomes | 1 µM | scaled CLint | < 21 mL/min/kg |
| C[C@H]1[C@@H](C(=O)NCc2nc(-c3ccc(C#N)cc3)cs2)CCCN1C(=O)[C@H]1CCO1 | metabolic stability | male Sprague-Dawley rat, liver microsomes | 0.5 µM | microsomal CLint | 45 µL/min/mg |
| Cc1cc(S(=O)(=O)NC2CC(N3CC[C@@H](OC4CN(c5cccc6c5n(C)c(=O)n6C5CCC(=O)NC5=O)C4)[C@H](F)C3)C2)ccc1Nc1ncc(C(F)(F)F)c(N2CCC[C@](C)(O)C2)n1 (stereo partly shown) | metabolic stability | rat, liver microsomes | 1 µM | scaled CLint | 23 mL/min/kg |
| CC1(C)NC(=O)N(c2ccc3c(c2)OC(F)(F)O3)C1=O | HPLC | – | pH 7.4 | chromatographic logD | 2.5 |
